Test results reported in article PMC9774327 (ACS Omega, 2022).
Where a SMILES comes first, the peptide text is derived from it. Bridges are numbered along the chain shown (N, C = ends). Where no end group is shown, it is not given here. [ ]: non-standard residue; d: D form. S5 = C=CCCC[C@](C)(N)C(=O)O

What was measured:
[1] = target: T1, VDR-mediated transcription in MCF-7 cells expressing the VDR (Homo sapiens, UniProt P11473); assay: Dual-luciferase reporter gene assay of VDR-mediated transcription; format: cell-based; conditions: 3 μM peptide, 30 nM calcitriol defined as 100%, 16 h incubation
T1 sequence (P11473 1-427): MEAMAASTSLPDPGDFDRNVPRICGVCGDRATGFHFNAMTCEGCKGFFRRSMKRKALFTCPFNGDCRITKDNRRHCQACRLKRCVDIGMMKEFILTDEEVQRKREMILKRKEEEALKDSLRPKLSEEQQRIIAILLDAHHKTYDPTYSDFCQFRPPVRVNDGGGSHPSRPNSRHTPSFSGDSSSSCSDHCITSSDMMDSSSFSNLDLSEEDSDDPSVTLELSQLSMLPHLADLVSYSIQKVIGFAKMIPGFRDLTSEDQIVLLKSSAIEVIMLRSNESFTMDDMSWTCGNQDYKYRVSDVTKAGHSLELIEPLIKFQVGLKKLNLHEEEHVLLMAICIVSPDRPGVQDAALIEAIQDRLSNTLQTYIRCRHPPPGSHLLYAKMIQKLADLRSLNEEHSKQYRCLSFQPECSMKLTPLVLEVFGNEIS
Method in brief: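 MCF-7 cells (RPMI-1640, 10% heat-inactivated FBS, 1% penicillin/streptomycin) seeded at 4×10^4 cells/well and cultured 24 h. Cells were co-transfected by lipofection with a VDRE-firefly luciferase reporter and SV40-Renilla luciferase control. After 8 h, test compound was added with 1α,25(OH)₂D₃ (30 nM) for 16 h. Dual-luciferase activity was read in lysates, with 30 nM calcitriol activation set as 100%.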

MCF-7 cells = assay: Confocal microscope observation of intracellular localization; format: cell-based; conditions: peptide 1 μM with LysoTracker 70 nM for 2 h, Figure S8
Method in brief: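 MCF-7 cells grown in RPMI-1640 with 10% heat-inactivated FBS and 1% penicillin/streptomycin, then plated on glass-bottom dishes. They were co-incubated 2 h with peptide and LysoTracker, then stained with Hoechst33342 for 5 min and washed with PBS before confocal imaging.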

[2] = target: ligand binding domain of rat VDR with a deleted loop region (Ser165–Pro211) (rat) (UniProt P13053); assay: fluorescence polarisation
Chain of ligand binding domain of rat VDR with a deleted loop region (Ser165–Pro211) (rat) (P13053 212-423, stated change not applied): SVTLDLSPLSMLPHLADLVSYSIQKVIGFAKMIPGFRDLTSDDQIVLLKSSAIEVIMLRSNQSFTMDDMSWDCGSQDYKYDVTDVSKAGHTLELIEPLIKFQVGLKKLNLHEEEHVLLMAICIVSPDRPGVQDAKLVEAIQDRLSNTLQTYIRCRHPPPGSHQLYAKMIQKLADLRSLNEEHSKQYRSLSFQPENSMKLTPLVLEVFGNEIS

HL-60 cells = assay: NBT reduction assay of VDR-mediated cell differentiation; format: cell-based; conditions: 1 μM peptide with 30 nM VD3, 48 h, NBT-positive cells counted
Method in brief: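 HL-60 cells in RPMI-1640 with 10% heat-inactivated FBS were treated 48 h with VD₃ (30 nM) with or without peptide. Cells were then stained with 1 mg/mL NBT plus 320 nM PMA for 30 min at 37 °C. NBT-positive cells were counted microscopically among more than 200 cells and expressed as a percentage. Data are means ± SD of three independent experiments.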

| Compound | % Inhibition at 3 μM of VDR-mediated transcriptional activity [1] | intracellular localization (confocal microscopy) (MCF-7 cells) | relative value of IC50 (to SRC2-3) [2] | inhibition of HL-60 cell differentiation at 1 μM (HL-60 cells) |
| --- | --- | --- | --- | --- |
| CC(C)C[C@H](NC(=O)[C@H](CC(C)C)NC(=O)[C@]1(C)CCCC=CCCC[C@](C)(NC(=O)[C@H](CC(N)=O)NC(=O)[C@H](CCC(=O)O)NC(=O)[C@@H](N)CCCCN)C(=O)N[C@@H](CC(C)C)C(=O)N[C@@H](CC(C)C)C(=O)N[C@@H](CCCNC(=N)N)C(=O)N1)C(=O)N[C@@H](CC(=O)O)C(=O)N[C@@H](CCCCN)C(=O)N[C@@H](CC(=O)O)C(=O)NCC(=O)NCC(=O)NCC(=O)N[C@@H](CCCNC(=N)N)C(=O)N[C@@H](CCCNC(=N)N)C(=O)N[C@@H](CCCNC(=N)N)C(=O)N[C@@H](CCCNC(=N)N)C(=O)N[C@@H](CCCNC(=N)N)C(=O)N[C@@H](CCCNC(=N)N)C(=O)N[C@@H](CCCNC(=N)N)C(=O)N[C@@H](CCCNC(=N)N)C(=O)N[C@@H](CCCNC(=N)N)C(N)=O [Peptide 23] (H-KEN[S5]LLR[S5]LLDKDGGGRRRRRRRRR-NH2; staple 4-8) | 44.3% | localized in the endosome | – | – |
| SRC2-3 peptide | – | – | 1 | – |
| KENALLRYLLDKDGGGRRRRRRRRR-NH2 [Peptide 21] | – | – | – | did not inhibit cell differentiation |
| CC(C)C[C@H](NC(=O)[C@H](C)NC(=O)[C@H](CC(N)=O)NC(=O)[C@H](CCC(=O)O)NC(=O)[C@@H](N)CCCCN)C(=O)N[C@@H](CC(C)C)C(=O)N[C@@H](CCCNC(=N)N)C(=O)N[C@@]1(C)CCCC=CCCC[C@@](C)(C(=O)N[C@@H](CC(=O)O)C(=O)NCC(=O)NCC(=O)NCC(=O)N[C@@H](CCCNC(=N)N)C(=O)N[C@@H](CCCNC(=N)N)C(=O)N[C@@H](CCCNC(=N)N)C(=O)N[C@@H](CCCNC(=N)N)C(=O)N[C@@H](CCCNC(=N)N)C(=O)N[C@@H](CCCNC(=N)N)C(=O)N[C@@H](CCCNC(=N)N)C(=O)N[C@@H](CCCNC(=N)N)C(=O)N[C@@H](CCCNC(=N)N)C(N)=O)NC(=O)[C@H](CC(=O)O)NC(=O)[C@H](CC(C)C)NC(=O)[C@H](CC(C)C)NC1=O [Peptide 24] | – | broadly localized over the entire cell | – | did not inhibit cell differentiation |
